Shown are actives, neighbours in structure and some others; about 3.8% of the full set was active somewhere.
V-ATPase pH = alters yeast V-ATPase proton transport | S. cerevisiae, pHLuorin cytosolic pH fluorescence | response, % at 10 µM | 0.37% of 350,000 active; in the data active = response mostly above about 7.3%, no sharp cut-off; inactive = mostly below about 5.4%; also: actives read high
rCAG binder = binds r(CAG) RNA repeats; r(CAG) RNA repeat, TO-PRO-1 dye displacement fluorescence; inhibition, % at 3 µM; 1.3% of 370,000 active; AID 651821;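 active = inhibition above the plate cutoff, the mean of all test compounds on that plate plus 3 SD, cut at about 35% in these data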;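 also: 0% = DMSO alone and 100% = 100 µM mitoxantrone as full dye displacement; higher means more dye released from RNA so lower well fluorescence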
Exocytosis inh = blocks lytic granule exocytosis; TALL-104 LAMP-1 surface exposure, flow cytometry; cells stimulated with thapsigargin and PMA; inhibition, % at 10 µM; 0.66% of 360,000 active; AID 651702;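 active = inhibition above about 55%, limit read from the data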
T cell HTS = T cell immune modulators affecting CD8 T cell-vesicle binding; 2C CD8+ T cell-vesicle binding, flow cytometry; hits give low values; response (vesicle binding), % at 7 µM; 0.068% of 330,000 active; AID 2052;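 active = response, share of CD8 T cells binding vesicles, and their 90th percentile fluorescence all below set limits, cut at about 80% in these data, passing the limit was not always enough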;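 also: values below 100% mean blocked vesicle binding to the CD8+ T cells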
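incubation = binding step 1.5 h, 37 °C, antibody labelling 20 min, ice | test system = 2C mouse CD8+ T cells | read-out basis = percent CD8+ FL2 mean versus row control | controls = Peptide-free naked vesicles (low) and QL9 vesicles with 0.7% DMSO vehicle (high) | detection = flow cytometry of vesicle-bound cells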
MPTP block = blocks calcium-induced mitochondrial swelling; AID 602449; inhibition, % at 10 µM; 1.4% of 360,000 active; isolated mouse mitochondria, Ca2+ swelling absorbance, 30 min;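 active = inhibition of 50% or more, scaled per plate between neutral and stimulator controls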;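 also: 0% = DMSO wells given calcium and 100% = 1 mM EGTA wells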
B2AR ag = human beta-2 adrenergic receptor agonism by FAP; response, % (test concentration not listed); Am2.2-beta2AR cells, FAP receptor internalization, flow cytometry; AID 504454; 0.43% of 340,000 active; P07550;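 active = response above a set limit, near 3 SD of response in nonfluorescent compounds, cut at about 42% in these data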
Target sequence (P07550 whole entry, looked up): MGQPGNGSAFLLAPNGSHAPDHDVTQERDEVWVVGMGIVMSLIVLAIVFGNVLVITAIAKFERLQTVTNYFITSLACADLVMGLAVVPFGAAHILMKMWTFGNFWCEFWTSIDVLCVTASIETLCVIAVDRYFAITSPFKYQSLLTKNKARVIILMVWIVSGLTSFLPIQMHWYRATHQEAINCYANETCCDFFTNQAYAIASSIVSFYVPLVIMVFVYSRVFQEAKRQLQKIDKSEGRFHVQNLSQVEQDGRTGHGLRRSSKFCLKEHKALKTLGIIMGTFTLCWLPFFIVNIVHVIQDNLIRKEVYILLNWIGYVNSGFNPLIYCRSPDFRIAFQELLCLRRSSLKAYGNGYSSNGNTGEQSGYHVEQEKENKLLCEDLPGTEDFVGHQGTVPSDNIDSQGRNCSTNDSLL
B2AR ag CP1 = activates human beta-2 adrenergic receptor; shares compounds with B2AR ag; Am2.2-beta2AR cells, FAP surface receptor, flow cytometry; hits give low values; percent response (surface receptor), % at 10 µM; 25% of 1,100 active;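 active = surface receptor percent response at or below 58%, roughly 3 SD from nonfluorescent compounds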
FAP fluor counter = flagged in Am2.2 fluorescence counterscreen for beta-2AR agonists; calls only at 10 µM; Am2.2 cells, FAP fluorogen flow cytometry; hits give low values; shares compounds with B2AR ag; 1,100 tested, under 10 active; AID 588765;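 active = percent response below a set limit in fluorescence channel 1 and below 50% in channel 8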
* marks the source's active call; other numbers are inactive results; i = inactive; nt = no result given; + = active, no number; ! = repeats disagree.

SMILES	V-ATPase pH	rCAG binder	Exocytosis inh	T cell HTS	MPTP block	B2AR ag	B2AR ag CP1	FAP fluor counter
Cc1cccc(NC(=O)c2cc(-c3cccnc3)nc3c(C)cccc23)n1	0	-1	5	249	1	75*	129	i
OCC1(Cc2ccccc2Cl)CCN(C/C=C/c2ccccc2)CC1	-1	-2	-3	79	3	-2	nt	nt
Cc1nc2ccc(Cl)cc2c(-c2ccccc2Cl)c1CC(=O)O	1	10	-3	247	1	46*	93	i
COc1ccccc1C(=O)Nc1ccc(S(=O)(=O)N2CCCCC2c2cccnc2)cc1 (stereo not drawn)	-2	-2	12	140	1	-16	133	i
C=CCN1[C@@H](C)COc2cc(N3CCCC3)ccc2S1(=O)=O	nt	-1	nt	nt	nt	nt	nt	nt
Cc1cc(Nc2cc(Cl)cc(Cl)c2)cc(=O)n1-c1cc(Cl)cc(Cl)c1	nt	6	nt	nt	nt	nt	nt	nt
COc1ccccc1N1CCN(C(=O)CN(C)S(=O)(=O)c2ccc(C)cc2)CC1	nt	0	-8	nt	-2	nt	47*	i
CCOC(=O)C1=NOC(C(=O)NC2CCCC2)(C(=O)C2CC2)C1 (stereo not drawn)	nt	4	nt	nt	nt	nt	nt	nt
Oc1ccccc1Nc1nc(NCC2CCCO2)c2ccccc2n1 (stereo not drawn)	-3	2	10	306	6	47*	8.6*	+
O=C(NC1CCN(Cc2ccccc2)CC1)c1cc(S(=O)(=O)Nc2ccc(F)cc2)ccc1Cl	1	4	3	nt	-1	-1	nt	nt
O=C(N/N=C/c1ccco1)c1cc(-c2cccc3ccccc23)n[nH]1	-5	13	-2	250	0	9	nt	nt
CCN(CC)c1ccc([C@H]2[C@@H]3CCCC[C@]3(O)CCN2CC(=O)NCc2ccco2)cc1	7	-10	0	349	0	23	126	i
O=[N+]([O-])c1cc(S(=O)(=O)C(F)(F)F)ccc1Sc1nc2ccccc2s1	0	0	18	390	-6	45*	73	i
Cc1ccc2c(c1)C(CS(=O)(=O)NCC(C)C)NC2 (stereo not drawn)	nt	6	nt	nt	nt	nt	nt	nt
O=C(N[C@@H](Cc1ccccc1)C(=O)OCc1ccccc1)c1nc[nH]c1C(=O)NCc1ccccc1	-1	3	-3	253	0	63*	106	i
Cc1ccc(Cn2c(N)c(S(=O)(=O)c3cccs3)c3nc4ccccc4nc32)cc1	0	2	1	i	32	52*	74	i
CCCNc1nc(-c2ccccc2)c(C(=O)OCC)cc1C#N	0	-9	2	459	1	50*	103	i
O=C(/C=C/c1ccccc1)Nc1cccc(C(=O)O)c1	1	3	0	328	0	-2	nt	nt
CCOc1ccccc1Nc1nc(-c2sc(NC(=O)c3ccco3)nc2C)cs1	2	29	-2	574	1	-5	nt	nt
COc1cc2nc(N3CCN(C(=O)C4COc5ccccc5O4)CC3)nc(N)c2cc1OC (stereo not drawn)	0	0	1	627	-4	7	100	i
CCCCOc1cccc(C2C(C(=O)c3ccc(C)o3)=C(O)C(=O)N2c2nnc(C)s2)c1 (stereo not drawn)	-4	15	9	nt	-2	3	nt	nt
OC(c1ccccc1)(c1ccccc1)C1CCN(CCCOc2ccc(C(F)(F)F)cc2)CC1	nt	0	nt	nt	nt	nt	nt	nt
O=C(Nc1ccccc1)c1ccccc1NC(=O)c1ccccc1[N+](=O)[O-]	1	1	-8	i	-2	-1	nt	nt
Cc1csc2c(N3CCCCC3)ncnc12	-1	-3	12	251	1	-7	nt	nt
CCOC(=O)c1cc(C)sc1NC(=O)C(c1ccccc1)c1ccccc1	-2	5	-14	203	1	1	nt	nt
SMILES	V-ATPase pH	rCAG binder	Exocytosis inh	T cell HTS	MPTP block	B2AR ag	B2AR ag CP1	FAP fluor counter
N#Cc1c(NC(=O)CSc2ncccn2)oc(-c2ccccc2)c1-c1ccccc1	3	28	-2	562	3	49*	117	i
CCOC(=O)c1ccc(NC(=S)NNC(C)(C)C)cc1	4	-3	12	264	4	-4	95	i
C#CCNC(=O)C[C@@H]1C(=O)N2CCCC3=C2[C@@]1(C(=O)OC)CCCC3	nt	3	nt	nt	nt	nt	nt	nt
CCCNC(C)C(=O)Nc1ccccc1C (stereo not drawn)	-4	1	3	549	-2	-3	115	i
Cc1cc(C)n2nc(C(=O)Nc3ccc(S(=O)(=O)N4CCCC4)cc3)nc2n1	0	-2	0	437	-1	46*	98	i
Cc1ccc2c(c1)C1CS(=O)(=O)N(C3CCCC3)C(=O)N1C2 (stereo not drawn)	nt	3	nt	nt	nt	nt	nt	nt
CSc1ccc(C(=O)C2CCCN(Cc3cccn3-c3cccnc3)C2)cc1 (stereo not drawn)	1	-2	-1	274	4	70*	19*	i
Nc1nc(O)c(N=Nc2ccc(S(N)(=O)=O)cc2)c(=O)[nH]1	nt	5	nt	218	nt	nt	nt	nt
CCOc1ccc2nc(SCCNS(=O)(=O)c3ccccc3)sc2c1	3	-2	0	129	4	61*	102	i
CC1CC(C)CN(S(=O)(=O)c2ccc(C(=O)NCCCn3ccnc3)cc2)C1 (stereo not drawn)	-3	nt	4	211	2	55*	106	i
CC1CCC(NC(=O)CCS(=O)(=O)c2ccc3c(c2)CCN3C(=O)C2CC2)CC1 (stereo not drawn)	-2	-7	-4	534	0	105*	18*	i
COc1ccc(/C=C2\SC(=Nc3ccccc3OC)NC2=O)cc1	2	17	9	218	1	3	nt	nt
Cc1ccc(OCC(=O)Nc2ccc(-c3nc4ncccc4o3)cc2)c(C)c1	-2	-2	0	218	-4	116*	16*	i
COc1ccc(C(=O)/C=C/C(=O)N(Cc2ccc3c(c2)OCO3)C(C(=O)NC2CCCCC2)c2ccncc2)c(O)c1 (stereo not drawn)	-6	1	-4	189	-1	3	nt	nt
CCOC(=O)c1c(SC)n(-c2ccccc2)c(=S)n(-c2ccccc2)c1=O	2	1	2	136	-1	15	nt	nt
O=C(O)/C(=C\c1cccc(F)c1)c1ccc(S(=O)(=O)N2CCCC2)s1	nt	17	6	550	-1	2	nt	nt
COc1cc(/C=C/c2ccc3cccc(O)c3n2)ccc1O	-1	20	-8	347	2	3	nt	nt
